Results from different studies.
Target: Serine/threonine-protein kinase ULK3 (ULK3, Homo sapiens, UniProt Q6PHR2)
Sequence (Q6PHR2 1-472, as in one of the studies): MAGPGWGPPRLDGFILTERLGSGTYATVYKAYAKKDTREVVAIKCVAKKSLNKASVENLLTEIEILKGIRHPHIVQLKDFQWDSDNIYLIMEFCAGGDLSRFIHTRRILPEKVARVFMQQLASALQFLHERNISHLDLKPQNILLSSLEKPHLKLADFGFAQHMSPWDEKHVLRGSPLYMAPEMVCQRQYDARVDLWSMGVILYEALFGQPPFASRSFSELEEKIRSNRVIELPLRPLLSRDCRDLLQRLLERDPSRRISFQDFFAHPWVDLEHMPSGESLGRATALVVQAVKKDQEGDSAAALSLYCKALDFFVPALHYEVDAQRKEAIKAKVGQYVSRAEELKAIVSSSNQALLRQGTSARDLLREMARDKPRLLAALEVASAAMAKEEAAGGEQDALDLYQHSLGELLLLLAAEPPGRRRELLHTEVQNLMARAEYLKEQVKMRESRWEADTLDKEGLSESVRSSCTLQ

SMILES	effect on	technique	tested at	remaining binding [%]
c1cncc(-c2cccc(Nc3nccc(NC4CCCCC4)n3)c2)c1	binding	competition with immobilised ligand	10 µM	44
CS(=O)(=O)NCC[C@H](NC(=O)c1cncc2c1cnn2-c1ccc(F)cc1)c1ccnc(S(C)(=O)=O)c1	cell-free assay	competition with immobilised ligand	1 µM	100
Cc1cc(-c2cc(C(F)(F)F)ccc2O[C@H]2C[C@@]2(CNS(=O)(=O)c2ccc([N+](=O)[O-])cc2)c2ccc(F)cc2F)[nH]n1	cell-free assay	competition with immobilised ligand	0.3 µM	9.8
Nc1ncc2c(n1)-c1c([nH]c3ccc(C#CC4CC4)cc13)CCCC2	binding	competition with immobilised ligand	1 µM	86
O=C(Nc1c[nH]nc1C(=O)NC1CCNCC1)c1cc(F)cc(F)c1	binding	competition with immobilised ligand	1 µM	100
O=C(NCc1ncc(C(F)(F)F)cc1Cl)c1ccc2c(c1)C1(CCS(=O)(=O)CC1)[C@@H](C1CC1)N2S(=O)(=O)c1ccc(F)cc1	cell-free assay	competition with immobilised ligand	1 µM	69
N[C@H]1CCN(c2nccc(-c3cnn4ncccc34)n2)C1	binding	–	1 µM	86
O=C(c1ccc(Nc2nccc(-c3cc4ccccc4s3)n2)cc1)N1CCC(N2CCCC2)CC1	binding	competition with immobilised ligand	1 µM	0.4
CS(=O)(=O)N1CCCC(NC(=O)[C@H](CCC2CCCCC2)NC(=O)c2ccc(CNC(=O)c3cnc4ccccn34)cc2)C1 (some centres unmarked)	cell-free assay	competition with immobilised ligand	0.1 µM	100
CN(C)c1ncc(F)c(-c2cnn3ncccc23)n1	binding	–	1 µM	72
CNC(=O)Nc1ccc2c(c1)[C@@]1(CC2)OC(=O)N(CC(=O)N(Cc2ccc(F)cc2)[C@@H](C)C(F)(F)F)C1=O	cell-free assay	competition with immobilised ligand	1 µM	55
CC1CCCN1c1nccc(-c2cnn3ncccc23)n1 (centres unmarked)	binding	–	1 µM	100
O=C(c1ccc(Nc2ncc(Cl)c(-c3ccc(Cl)s3)n2)cc1)N1CCC(N2CCCC2)CC1	binding	competition with immobilised ligand	1 µM	0.1
CN(c1nccc(-c2cnn3ncccc23)n1)C1CC1	binding	–	1 µM	100
CNC(=O)[C@@H]1CC[C@@H](n2c(-c3ccc4cnccc4c3)nc3ccc(C(=O)NCc4cccc(C(N)=O)c4)cc32)C1	binding	competition with immobilised ligand	1 µM	88
O=C(O)[C@H]1[C@H](Cn2nnc3ccccc3c2=O)CC[C@@H]1C(=O)c1ccc(OCCC2CCOCC2)cc1	cell-free assay	competition with immobilised ligand	1 µM	85
CN(C)c1nccc(-c2cnc3ncccn23)n1	binding	–	1 µM	75
CN(C)c1ncnc(-c2ccc3nc(Nc4cc(CN5CCN(C(=O)CC(F)(F)F)CC5)ccn4)[nH]c3c2)c1Cl	cell-free assay	competition with immobilised ligand	1 µM	61
CN(CCCC(F)(F)F)c1nccc(-c2cnn3ncccc23)n1	binding	–	1 µM	94
O=C(NCCCN1CCOCC1)c1ccc(Nc2nccc(-c3cc4ccccc4s3)n2)cc1	binding	competition with immobilised ligand	1 µM	3.2
